From ChEMBL document CHEMBL1781932 (J Med Chem, 2011) come the findings set out here.

Common to all, as to assay type: functional
Experiment [1] deals with Escherichia coli. The experiment can be described thus: Antimicrobial activity against tetracycline-susceptible Escherichia coli isolate 107 by CLSI dilution method. In outline: (§1)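 Broth microdilution per CLSI in fresh cation-adjusted Mueller Hinton broth, kept at 4 °C before testing, with defibrinated horse blood added as appropriate. Strains were from ATCC. MIC in µg/mL. Runs were accepted when comparator antibiotics against ATCC quality-control strains fell within recommended ranges.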

Experiment [2] has as its system Staphylococcus aureus. The experiment can be described thus: Antimicrobial activity against methicillin-, tetracycline-resistant Staphylococcus aureus isolate 161 harboring tetM gene by CLSI dilution method.
The test system of experiment [3] is Enterococcus faecalis. The experiment can be described thus: Antimicrobial activity against tetracycline-susceptible Enterococcus faecalis isolate 103 by CLSI dilution method. Put shortly: as §1
In experiment [4] the test system is Klebsiella pneumoniae. In words: Antimicrobial activity against tetracycline-resistant Klebsiella pneumoniae isolate 153 harboring tetA gene by CLSI dilution method.
In experiment [5] the test system is Streptococcus pneumoniae. In words: Antimicrobial activity against tetracycline-resistant Streptococcus pneumoniae isolate 160 harboring tetM gene by CLSI dilution method.
For experiment [6], the system named is Klebsiella pneumoniae. The experiment can be described thus: Antimicrobial activity against tetracycline-susceptible Klebsiella pneumoniae isolate 109 by CLSI dilution method. In outline:
as §1

Another experiment deals with Enterobacter cloacae. In words: Antimicrobial activity against tetracycline-susceptible Enterobacter cloacae isolate 108 by CLSI dilution method. Put shortly:
as §1

Experiment [7] concerns Escherichia coli. The experiment can be described thus: Antimicrobial activity against tetracycline-resistant Escherichia coli isolate 155 harboring tetA gene by CLSI dilution method.
Experiment [8] concerns Staphylococcus aureus. The experiment can be described thus: Antimicrobial activity against tetracycline-resistant Staphylococcus aureus isolate 158 harboring tetK gene by CLSI dilution method.
The test system of experiment [9] is Enterococcus faecalis. In words: Antimicrobial activity against tetracycline-resistant Enterococcus faecalis isolate 159 harboring […] gene by CLSI dilution method.
Another experiment has as its system Acinetobacter baumannii. The experiment can be described thus: Antimicrobial activity against tetracycline-susceptible Acinetobacter baumannii isolate 110 by CLSI dilution method. Put shortly:
as §1

The test system of experiment [10] is Staphylococcus aureus. In words: Antimicrobial activity against tetracycline-susceptible Staphylococcus aureus isolate 101 by CLSI dilution method.
In the next experiment the test system is Pseudomonas aeruginosa. The experiment can be described thus: Antimicrobial activity against tetracycline-susceptible Pseudomonas aeruginosa isolate 111 by CLSI dilution method. In outline: as §1
Experiment [11] has as its system Streptococcus pneumoniae. In words: Antimicrobial activity against tetracycline-susceptible Streptococcus pneumoniae isolate 106 by CLSI dilution method. Put shortly:
as §1

In brackets after ≈: the same amount, converted by molar mass.

For orientation: MIC means the lowest concentration that inhibits growth of the organism. Consider `CN(C)[C@@H]1C(O)=C(C(N)=O)C(=O)[C@@]2(O)C(O)=C3C(=O)c4c(c(Cl)c5ccc(CN6CCC6)cc5c4O)C[C@H]3C[C@@H]12`, for which the MIC against Escherichia coli [1] turned out to be 2 µg/mL (≈ 3.52 µM); with Staphylococcus aureus [2] it was 2 µg/mL (≈ 3.52 µM); against Enterococcus faecalis [3], 0.25 µg/mL (≈ 0.44 µM); in the experiment on Klebsiella pneumoniae [4] it was 8 µg/mL (≈ 14.1 µM); in the experiment on Streptococcus pneumoniae [5] it was 0.5 µg/mL (≈ 0.88 µM); against Klebsiella pneumoniae [6], 4 µg/mL (≈ 7.04 µM). Further, the MIC against Enterobacter cloacae stood at 8 µg/mL (≈ 14.1 µM); in the experiment with Escherichia coli [7], 16 µg/mL (≈ 28.2 µM); with Staphylococcus aureus [8], 1 µg/mL (≈ 1.76 µM); with Enterococcus faecalis [9], 2 µg/mL (≈ 3.52 µM); in the experiment on Acinetobacter baumannii, 2 µg/mL (≈ 3.52 µM); with Staphylococcus aureus [10], 1 µg/mL (≈ 1.76 µM). For the same compound, in the experiment with Pseudomonas aeruginosa, the MIC was more than 32 µg/mL.

In the case of `CCCOc1c2c(c(O)c3cc(CN4CCC4)ccc13)C(=O)C1=C(O)[C@]3(O)C(=O)C(C(N)=O)=C(O)[C@@H](N(C)C)[C@@H]3C[C@@H]1C2`, the minimum inhibitory concentration (MIC) was found to be 2 µg/mL (≈ 3.38 µM) in the experiment on Escherichia coli [1]; 2 µg/mL (≈ 3.38 µM) in the experiment with Staphylococcus aureus [2]; 0.0156 µg/mL (≈ 0.0264 µM) against Streptococcus pneumoniae [11]; 0.25 µg/mL (≈ 0.423 µM) against Enterococcus faecalis [3]; 32 µg/mL (≈ 54.1 µM) in the experiment with Klebsiella pneumoniae [4]; 0.0625 µg/mL (≈ 0.106 µM) in the experiment on Streptococcus pneumoniae [5]. Moreover, the MIC against Klebsiella pneumoniae [6] came out at 8 µg/mL (≈ 13.5 µM); against Enterobacter cloacae it was 16 µg/mL (≈ 27 µM); against Escherichia coli [7], 16 µg/mL (≈ 27 µM); against Staphylococcus aureus [8], 0.25 µg/mL (≈ 0.423 µM); against Enterococcus faecalis [9], 2 µg/mL (≈ 3.38 µM); against Acinetobacter baumannii, 1 µg/mL (≈ 1.69 µM). Besides, the minimum inhibitory concentration (MIC) with Staphylococcus aureus [10] amounted to 0.125 µg/mL (≈ 0.211 µM); in the experiment on Pseudomonas aeruginosa it was 32 µg/mL (≈ 54.1 µM).

Regarding `CC(C)Oc1c2c(c(O)c3cc(CN4CCC4)ccc13)C(=O)C1=C(O)[C@]3(O)C(=O)C(C(N)=O)=C(O)[C@@H](N(C)C)[C@@H]3C[C@@H]1C2`, the MIC in the experiment on Escherichia coli [1] turned out to be 4 µg/mL (≈ 6.76 µM); in the experiment with Staphylococcus aureus [2], 4 µg/mL (≈ 6.76 µM); against Streptococcus pneumoniae [11], 0.0313 µg/mL (≈ 0.0529 µM); against Enterococcus faecalis [3], 0.5 µg/mL (≈ 0.845 µM); against Klebsiella pneumoniae [4], 32 µg/mL (≈ 54.1 µM); against Streptococcus pneumoniae [5], 0.0625 µg/mL (≈ 0.106 µM). The MIC against Klebsiella pneumoniae [6] stood at 16 µg/mL (≈ 27 µM); with Enterobacter cloacae, 16 µg/mL (≈ 27 µM); with Escherichia coli [7], 16 µg/mL (≈ 27 µM); with Staphylococcus aureus [8] it was 0.25 µg/mL (≈ 0.423 µM); against Enterococcus faecalis [9], 4 µg/mL (≈ 6.76 µM); against Acinetobacter baumannii, 2 µg/mL (≈ 3.38 µM). The MIC was 0.125 µg/mL (≈ 0.211 µM) in the experiment with Staphylococcus aureus [10] and more than 32 µg/mL in the experiment on Pseudomonas aeruginosa.

Regarding `CN(C)c1c2c(c(O)c3cc(CN4CCC4)ccc13)C(=O)C1=C(O)[C@]3(O)C(=O)C(C(N)=O)=C(O)[C@@H](N(C)C)[C@@H]3C[C@@H]1C2`, the MIC in the experiment with Escherichia coli [1] is 2 µg/mL (≈ 3.47 µM); in the experiment with Staphylococcus aureus [2], 2 µg/mL (≈ 3.47 µM); in the experiment on Streptococcus pneumoniae [11], less than 0.0156 µg/mL; with Enterococcus faecalis [3], 0.125 µg/mL (≈ 0.217 µM); in the experiment on Klebsiella pneumoniae [4], 16 µg/mL (≈ 27.7 µM); in the experiment on Streptococcus pneumoniae [5], 0.125 µg/mL (≈ 0.217 µM). Also, the MIC in the experiment with Klebsiella pneumoniae [6] came to 4 µg/mL (≈ 6.94 µM); with Enterobacter cloacae, 8 µg/mL (≈ 13.9 µM); against Staphylococcus aureus [8] it was 0.0625 µg/mL (≈ 0.108 µM); against Enterococcus faecalis [9] it was 2 µg/mL (≈ 3.47 µM); against Acinetobacter baumannii, 1 µg/mL (≈ 1.73 µM); against Staphylococcus aureus [10], 1 µg/mL (≈ 1.73 µM). The MIC against Pseudomonas aeruginosa was 32 µg/mL (≈ 55.5 µM).

In the case of `CN(C)[C@@H]1C(O)=C(C(N)=O)C(=O)[C@@]2(O)C(O)=C3C(=O)c4c(cc5ccc(-c6cccnc6)cc5c4O)C[C@H]3C[C@@H]12`, the MIC against Escherichia coli [1] was more than 32 µg/mL; in the experiment with Staphylococcus aureus [2], 1 µg/mL (≈ 1.85 µM); with Streptococcus pneumoniae [11], more than 32 µg/mL; against Enterococcus faecalis [3], 0.5 µg/mL (≈ 0.923 µM); against Klebsiella pneumoniae [4], more than 32 µg/mL; in the experiment with Streptococcus pneumoniae [5] it was more than 32 µg/mL. Besides, the MIC against Klebsiella pneumoniae [6] was more than 32 µg/mL; with Enterobacter cloacae it was more than 32 µg/mL; against Escherichia coli [7] it was more than 32 µg/mL; against Enterococcus faecalis [9], 0.25 µg/mL (≈ 0.462 µM); in the experiment with Acinetobacter baumannii it was more than 32 µg/mL; against Staphylococcus aureus [10], 1 µg/mL (≈ 1.85 µM). Also, the minimal inhibitory concentration (MIC) in the experiment with Pseudomonas aeruginosa is more than 32 µg/mL.

Regarding `CN(C)Cc1ccc2cc3c(c(O)c2c1)C(=O)C1=C(O)[C@]2(O)C(=O)C(C(N)=O)=C(O)[C@@H](N(C)C)[C@@H]2C[C@@H]1C3`, the MIC against Escherichia coli [1] was 1 µg/mL (≈ 1.92 µM); against Staphylococcus aureus [2] it was 1 µg/mL (≈ 1.92 µM); in the experiment with Streptococcus pneumoniae [11], 0.0313 µg/mL (≈ 0.06 µM); in the experiment on Enterococcus faecalis [3], 0.25 µg/mL (≈ 0.479 µM); in the experiment with Klebsiella pneumoniae [4] it was 4 µg/mL (≈ 7.67 µM); in the experiment with Streptococcus pneumoniae [5], 0.125 µg/mL (≈ 0.24 µM). The minimal inhibitory concentration (MIC) against Klebsiella pneumoniae [6] stood at 2 µg/mL (≈ 3.83 µM); against Enterobacter cloacae it was 2 µg/mL (≈ 3.83 µM); with Escherichia coli [7] it was 4 µg/mL (≈ 7.67 µM); against Staphylococcus aureus [8] it was 0.25 µg/mL (≈ 0.479 µM); in the experiment on Enterococcus faecalis [9], 1 µg/mL (≈ 1.92 µM); with Acinetobacter baumannii it was 2 µg/mL (≈ 3.83 µM). Besides, the MIC with Staphylococcus aureus [10] was 0.25 µg/mL (≈ 0.479 µM); with Pseudomonas aeruginosa it was more than 32 µg/mL.

As for `CCN(C)Cc1ccc2cc3c(c(O)c2c1)C(=O)C1=C(O)[C@]2(O)C(=O)C(C(N)=O)=C(O)[C@@H](N(C)C)[C@@H]2C[C@@H]1C3`, the MIC was determined as 2 µg/mL (≈ 3.73 µM) against Escherichia coli [1]; 2 µg/mL (≈ 3.73 µM) in the experiment with Staphylococcus aureus [2]; 0.125 µg/mL (≈ 0.233 µM) in the experiment with Streptococcus pneumoniae [11]; 0.5 µg/mL (≈ 0.934 µM) in the experiment with Enterococcus faecalis [3]; 32 µg/mL (≈ 59.7 µM) in the experiment on Klebsiella pneumoniae [4]; 0.25 µg/mL (≈ 0.467 µM) in the experiment on Streptococcus pneumoniae [5]. Moreover, the MIC is 8 µg/mL (≈ 14.9 µM) in the experiment with Klebsiella pneumoniae [6]; 4 µg/mL (≈ 7.47 µM) in the experiment on Enterobacter cloacae; 16 µg/mL (≈ 29.9 µM) in the experiment on Escherichia coli [7]; 0.5 µg/mL (≈ 0.934 µM) in the experiment with Staphylococcus aureus [8]; 4 µg/mL (≈ 7.47 µM) in the experiment with Enterococcus faecalis [9]; 2 µg/mL (≈ 3.73 µM) in the experiment with Acinetobacter baumannii. Moreover, the values for the minimum inhibitory concentration (MIC) with Staphylococcus aureus [10] and with Pseudomonas aeruginosa were 0.25 µg/mL (≈ 0.467 µM) and more than 32 µg/mL, respectively.
